Data taken from ChEMBL document CHEMBL1268937, “Design of more potent squalene synthase inhibitors with multiple activities” (Bioorg Med Chem, 2010).
Each block holds one compound with its values, some of them ahead of it. Activity calls are given as the source filed them. No cut-off for these calls is given here.

Assays:
[1] = (§1) Inhibition of soybean lipoxygenase measured for 6 mins; design: species or system Glycine max
Method in brief: (§2)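 Soybean lipoxygenase (250 U/mL) with sodium linoleate (100 µM) as substrate in Tris-HCl pH 9.0. Compounds added in 60% ethanol. Absorbance at 234 nm followed for 6 min at 28 °C. Each concentration assayed twice.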

Squalene synthase = molecular target: T1, Squalene synthase (Rattus norvegicus, UniProt Q02769); experiment: Inhibition of squalene synthase in rat liver microsomes assessed as [3H] FPP to squalene conversion level after 10 mins by scintillation counting; design: species or system Microsome
T1 sequence (Q02769 whole entry): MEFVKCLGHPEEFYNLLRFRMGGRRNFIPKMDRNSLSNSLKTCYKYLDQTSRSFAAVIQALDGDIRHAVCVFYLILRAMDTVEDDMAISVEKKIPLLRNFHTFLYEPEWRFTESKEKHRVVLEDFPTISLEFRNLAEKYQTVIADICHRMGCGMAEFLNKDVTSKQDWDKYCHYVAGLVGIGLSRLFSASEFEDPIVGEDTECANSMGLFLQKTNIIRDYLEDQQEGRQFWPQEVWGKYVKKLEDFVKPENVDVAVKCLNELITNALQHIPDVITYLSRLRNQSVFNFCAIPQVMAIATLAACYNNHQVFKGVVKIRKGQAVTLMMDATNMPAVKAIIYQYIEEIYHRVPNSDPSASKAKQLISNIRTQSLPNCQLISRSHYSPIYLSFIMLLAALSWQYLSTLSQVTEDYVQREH
Method in brief: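 Rat liver microsomes (18 µg protein/mL) in 50 mM phosphate pH 7.4 with 10 mM MgCl2 and 0.5 mM NADPH, preincubated with compounds for 10 min at 37 °C. Started with [3H]FPP and run for 10 min at 37 °C. Stopped with 15% ethanolic KOH, then 65 °C for 30 min. Squalene extracted into petroleum ether, washed and counted by scintillation. Triplicates; IC50 is the concentration giving 50% inhibition.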

Liver microsomes = experiment: Antioxidant activity in rat hepatic microsomes assessed as inhibition of lipid peroxidation after 45 min by spectrophotometric analysis; assay type: functional, Microsome
Method in brief: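 Non-enzymatic peroxidation of rat hepatic microsomal lipids in buffer (150 mM, pH 7.4). Compounds in DMSO, 10 µM–1 mM. Started with fresh FeSO4 and incubated at 37 °C for 45 min. Thiobarbituric acid-reactive material read at 535 against 600 nm. Run in duplicate.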

Rattus norvegicus [2] = experiment: Antidyslipidemic activity against triton WR-1339-induced hyperlipidemia in rat assessed as reduction in plasma total cholesterol level at 56 umol/kg, ip after 24 hrs relative to control; assay type: functional; design: scale not given: the % may be the effect or the level left
Method in brief: (§3)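 Hyperlipidemia induced in male Wistar rats by ip Triton WR 1339 (200 mg/kg, aqueous). Test compounds in saline given ip 1 h later; saline-only controls. Blood drawn from the aorta 24 h later. Plasma total cholesterol, LDL-cholesterol and triglycerides measured with commercial kits in duplicate. Values are means of 8–10 rats per compound.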

Rattus norvegicus [3] = experiment: Antidyslipidemic activity against triton WR-1339-induced hyperlipidemia in rat assessed as reduction in plasma LDL-cholesterol level at 56 umol/kg, ip after 24 hrs relative to control; assay type: functional; design: scale not given: the % may be the effect or the level left; method in brief: as §3
Rattus norvegicus [4] = experiment: Antidyslipidemic activity against triton WR-1339-induced hyperlipidemia in rat assessed as reduction in plasma triglyceride level at 56 umol/kg, ip after 24 hrs relative to control; assay type: functional; design: scale not given: the % may be the effect or the level left; method in brief: as §3
Rattus norvegicus [5] = experiment: Antiinflammatory activity in Wistar rat assessed as inhibition of carrageenan-induced paw edema at 300 umol/kg, ip after 3.5 hrs; assay type: functional
Method in brief: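 Male Wistar rats (150–180 g) received 0.1 mL of 2% w/v carrageenan in saline intradermally into the right hind paw; the left paw served as control. Compounds were given ip right after carrageenan. Edema was taken as paw weight increase at 3.5 h and expressed as % inhibition versus the control group. Means of 8–10 rats; Student's t-test.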

Glycine max [6] = experiment: as §1; method in brief: as §2
Glycine max [7] = experiment: Inhibition of soybean lipoxygenase at up to 150 uM; settings: TDE = time-dependent effect; method in brief: as §2

Compound: Br.CN1CCOC(O)(c2ccc3ccccc3c2)C1 (stereo unspecified)
IC50 [1]: > 300 µM | IC50 (Squalene synthase): 135 µM | IC50 (Liver microsomes): 640 µM | Activity (Rattus norvegicus [2]): 51% | Activity (Rattus norvegicus [3]): 36% | Activity (Rattus norvegicus [4]): 40% | Activity (Rattus norvegicus [5]): Active

Compound: Br.CN1CC(O)(c2ccc(-c3ccc4ccccc4c3)cc2)OC2CCCCC21 (stereo unspecified)
IC50 [1]: > 100 µM | IC50 (Squalene synthase): 0.8 µM | IC50 (Liver microsomes): 118 µM | Activity (Rattus norvegicus [2]): 43% | Activity (Rattus norvegicus [3]): 48% | Activity (Rattus norvegicus [4]): 32%

Compound: Br.COc1ccc2cc(-c3ccc(C4(O)CN5CCCCC5CO4)cc3)ccc2c1 (stereo unspecified)
IC50 [1]: > 100 µM | IC50 (Squalene synthase): 18 µM | IC50 (Liver microsomes): 65 µM | Activity (Rattus norvegicus [2]): 19% | Activity (Rattus norvegicus [3]): 29% | Activity (Rattus norvegicus [4]): 6% | Activity (Rattus norvegicus [5]): Active

Compound: Br.CN1CCOC(O)(c2ccc(-c3ccc4ccccc4c3)cc2)C1 (stereo unspecified)
IC50 [1]: > 100 µM | IC50 (Squalene synthase): 1.9 µM | IC50 (Liver microsomes): 71 µM | Activity (Rattus norvegicus [2]): 37% | Activity (Rattus norvegicus [3]): 59% | Activity (Rattus norvegicus [4]): 28% | Activity (Rattus norvegicus [5]): Active

Compound: Br.CN1CC(O)(c2ccc3ccccc3c2)OC2CCCCC21 (stereo unspecified)
IC50 [1]: > 300 µM | IC50 (Squalene synthase): 15.1 µM | IC50 (Liver microsomes): 600 µM | Activity (Rattus norvegicus [2]): 43% | Activity (Rattus norvegicus [3]): 39% | Activity (Rattus norvegicus [4]): 51% | Activity (Rattus norvegicus [5]): 54%

Compound: CC(C)(Sc1cc(C(C)(C)C)c(O)c(C(C)(C)C)c1)Sc1cc(C(C)(C)C)c(O)c(C(C)(C)C)c1 [PROBUCOL]
Activity (Rattus norvegicus [2]): 18% | Activity (Rattus norvegicus [3]): 18% | Activity (Rattus norvegicus [4]): 11%

Compound: Br.COc1ccc2cc(C3(O)CN(C)CCO3)ccc2c1 (stereo unspecified)
IC50 [1]: 20 µM | inhibition (Glycine max [6]): Dose-dependent effect | IC50 (Squalene synthase): 155 µM | IC50 (Liver microsomes): 900 µM | Activity (Rattus norvegicus [2]): 62% | Activity (Rattus norvegicus [3]): 24% | Activity (Rattus norvegicus [4]): 51% | inhibition (Glycine max [7]): tde | Activity (Rattus norvegicus [5]): 58%

Compound: Br.OC1(c2ccc(-c3ccc4ccccc4c3)cc2)CN2CCCCC2CO1 (stereo unspecified)
IC50 [1]: > 100 µM | IC50 (Liver microsomes): 117 µM | Activity (Rattus norvegicus [2]): 49% | Activity (Rattus norvegicus [3]): 33% | Activity (Rattus norvegicus [4]): 34% | Activity (Rattus norvegicus [5]): Active

Compound: Br.OC1(c2ccc3ccccc3c2)CN2CCCCC2CO1 (stereo unspecified)
IC50 [1]: > 300 µM | IC50 (Squalene synthase): 130 µM | IC50 (Liver microsomes): 440 µM | Activity (Rattus norvegicus [2]): 33% | Activity (Rattus norvegicus [3]): 42% | Activity (Rattus norvegicus [4]): 41% | Activity (Rattus norvegicus [5]): Active

Compound: Br.COc1ccc2cc(-c3ccc(C4(O)CN(C)CCO4)cc3)ccc2c1 (stereo unspecified)
IC50 [1]: > 100 µM | IC50 (Squalene synthase): 6.9 µM | IC50 (Liver microsomes): 30 µM | Activity (Rattus norvegicus [2]): 41% | Activity (Rattus norvegicus [3]): 9% | Activity (Rattus norvegicus [4]): 30%

The next lines start with results.

IC50 [1]: > 100 µM | IC50 (Squalene synthase): 1.4 µM | IC50 (Liver microsomes): 48 µM
Compound: Br.COc1ccc2cc(-c3ccc(C4(O)CN(C)C5CCCCC5O4)cc3)ccc2c1 (stereo unspecified)
Activity (Rattus norvegicus [2]): 32% | Activity (Rattus norvegicus [3]): 54% | Activity (Rattus norvegicus [4]): 82% | Activity (Rattus norvegicus [5]): Active

IC50 [1]: 24 µM
Compound: COc1ccc2cc([C@H](C)C(=O)O)ccc2c1 [NAPROXEN]
Activity (Rattus norvegicus [5]): 51%

IC50 [1]: 53 µM | inhibition (Glycine max [6]): Dose-dependent effect | IC50 (Squalene synthase): 18.7 µM | IC50 (Liver microsomes): 390 µM | inhibition (Glycine max [7]): tde
Compound: Br.COc1ccc2cc(C3(O)CN4CCCCC4CO3)ccc2c1 (stereo unspecified)
Activity (Rattus norvegicus [2]): 45% | Activity (Rattus norvegicus [3]): 46% | Activity (Rattus norvegicus [4]): 37% | Activity (Rattus norvegicus [5]): Active

IC50 [1]: 110 µM
Compound: CN1CC(O)(c2ccc(-c3ccccc3)cc2)OC2CCCCC21 (stereo unspecified)
Activity (Rattus norvegicus [2]): 54% | Activity (Rattus norvegicus [3]): 51% | Activity (Rattus norvegicus [4]): 49%

IC50 [1]: 84 µM | inhibition (Glycine max [6]): Dose-dependent effect | IC50 (Squalene synthase): 40 µM | IC50 (Liver microsomes): 220 µM | inhibition (Glycine max [7]): tde
Compound: Br.COc1ccc2cc(C3(O)CN(C)C4CCCCC4O3)ccc2c1 (stereo unspecified)
Activity (Rattus norvegicus [2]): 36% | Activity (Rattus norvegicus [3]): 33% | Activity (Rattus norvegicus [4]): 47% | Activity (Rattus norvegicus [5]): 53%
